Source: ChEMBL document CHEMBL1151417, “Cytotoxic triterpenoid glycosides from the roots of Gordonia chrysandra” (J Nat Prod, 2009)

How the values were obtained:
Format in all cases: functional, cell-based
[1] = system: A2780; experiment: Cytotoxicity against human A2780 cells after 96 hrs by MTT assay; details: A2780, 96 h
Procedure, shortened: (§1)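 Cells kept in RPMI 1640 with 10% FBS, L-glutamine, penicillin/streptomycin at 37 °C, 5% CO2. 1.5 × 10³ cells/well seeded; after 24 h compounds added in DMSO at five final concentrations (0.01-10 […]), triplicate wells, 96 h exposure. MTT (0.5 mg/mL) 4 h at 37 °C, formazan dissolved in DMSO, A570 read. IC50 = 50% OD reduction vs control from dose-response curve.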

[2] = system: Bel-7402; experiment: Cytotoxicity against human Bel7402 cells after 96 hrs by MTT assay; details: Bel-7402, 96 h; procedure, shortened: as §1
[3] = system: A549; experiment: Cytotoxicity against human A549 cells after 96 hrs by MTT assay; details: A549, 96 h; procedure, shortened: as §1
[4] = system: HCT-8; experiment: Cytotoxicity against human HCT8 cells after 96 hrs by MTT assay; details: HCT-8, 96 h; procedure, shortened: as §1
[5] = system: BGC-823; experiment: Cytotoxicity against human BGC823 cells after 96 hrs by MTT assay; details: BGC-823, 96 h; procedure, shortened: as §1

C/C=C(/C)C(=O)O[C@H]1[C@H](OC(=O)/C(C)=C\C)[C@]2(CO)[C@H](OC(C)=O)C[C@]3(C)C(=CC[C@@H]4[C@@]5(C)CC[C@H](O[C@@H]6O[C@H](C(=O)O)[C@@H](O)[C@H](O[C@@H]7OC[C@H](O)[C@H](O)[C@H]7O)[C@H]6O)[C@@](C)(CO)[C@@H]5CC[C@]43C)[C@@H]2CC1(C)C [GORDONOSIDE B]
IC50 [1]: > 10 µM | IC50 [2]: > 10 µM | IC50 [3]: > 10 µM | IC50 [4]: > 10 µM | IC50 [5]: > 10 µM

C/C=C(/C)C(=O)O[C@H]1[C@H](OC(=O)/C(C)=C\C)[C@]2(CO)[C@H](O)[C@H](O)[C@]3(C)C(=CC[C@@H]4[C@@]5(C)CC[C@H](O[C@@H]6O[C@H](C(=O)O)[C@@H](O)[C@H](O[C@@H]7OC[C@H](O)[C@H](O)[C@H]7O)[C@H]6O)[C@@](C)(C(=O)OC)[C@@H]5CC[C@]43C)[C@@H]2CC1(C)C [GORDONOSIDE G]
IC50 [1]: > 10 µM | IC50 [2]: > 10 µM | IC50 [3]: > 10 µM | IC50 [4]: > 10 µM | IC50 [5]: > 10 µM

C/C=C(/C)C(=O)O[C@H]1[C@H](OC(=O)/C(C)=C\C)[C@]2(CO)[C@H](O)C[C@]3(C)C(=CC[C@@H]4[C@@]5(C)CC[C@H](O[C@@H]6O[C@H](C(=O)O)[C@@H](O)[C@H](O[C@@H]7OC[C@H](O)[C@H](O)[C@H]7O)[C@H]6O)[C@@](C)(C=O)[C@@H]5CC[C@]43C)[C@@H]2CC1(C)C [GORDONOSIDE E]
IC50 [1]: 2 µM | IC50 [2]: 1.1 µM | IC50 [3]: > 10 µM | IC50 [4]: 2.7 µM | IC50 [5]: > 10 µM

C/C=C(/C)C(=O)O[C@H]1[C@H](OC(=O)/C(C)=C\C)[C@]2(CO)[C@H](O)C[C@]3(C)C(=CC[C@@H]4[C@@]5(C)CC[C@H](O[C@@H]6O[C@H](C(=O)O)[C@@H](O)[C@H](O[C@@H]7OC[C@H](O)[C@H](O)[C@H]7O)[C@H]6O)C(C)(C)[C@@H]5CC[C@]43C)[C@@H]2CC1(C)C [GORDONOSIDE C]
IC50 [1]: 0.4 µM | IC50 [2]: 0.7 µM | IC50 [3]: 1.8 µM | IC50 [4]: 1.2 µM | IC50 [5]: 2.5 µM

C/C=C(/C)C(=O)O[C@H]1[C@H](OC(=O)/C(C)=C\C)[C@]2(CO)[C@H](O)C[C@]3(C)C(=CC[C@@H]4[C@@]5(C)CC[C@H](O[C@@H]6O[C@H](C(=O)O)[C@@H](O)[C@H](O[C@@H]7OC[C@H](O)[C@H](O)[C@H]7O)[C@H]6O)[C@@](C)(CO)[C@@H]5CC[C@]43C)[C@@H]2CC1(C)C [GORDONOSIDE A]
IC50 [1]: 5.5 µM | IC50 [2]: 4.7 µM | IC50 [3]: > 10 µM | IC50 [4]: > 10 µM | IC50 [5]: > 10 µM

CC(=O)O[C@H]1C(=O)[C@@]2(C)[C@H]([C@H](OC(=O)c3ccccc3)[C@]3(O)C[C@H](OC(=O)[C@H](O)[C@@H](NC(=O)c4ccccc4)c4ccccc4)C(C)=C1C3(C)C)[C@]1(OC(C)=O)CO[C@@H]1C[C@@H]2O [PACLITAXEL]
IC50 [1]: 0.9 µM | IC50 [2]: 6.3 µM | IC50 [3]: 0.001 µM | IC50 [4]: 3.6 µM | IC50 [5]: 0.04 µM

C/C=C(/C)C(=O)O[C@H]1[C@H](OC(=O)/C(C)=C\C)[C@]2(CO)[C@H](O)C[C@]3(C)C(=CC[C@@H]4[C@@]5(C)CC[C@H](O[C@@H]6O[C@H](C(=O)O)[C@@H](O)[C@H](O[C@@H]7OC[C@H](O)[C@H](O)[C@H]7O)[C@H]6O)[C@@](C)(C(=O)OC)[C@@H]5CC[C@]43C)[C@@H]2CC1(C)C [GORDONOSIDE F]
IC50 [1]: 2 µM | IC50 [2]: 1.3 µM | IC50 [3]: > 10 µM | IC50 [4]: > 10 µM | IC50 [5]: > 10 µM

C/C=C(/C)C(=O)O[C@H]1[C@H](OC(=O)/C(C)=C\C)[C@]2(CO)[C@H](OC(C)=O)C[C@]3(C)C(=CC[C@@H]4[C@@]5(C)CC[C@H](O[C@@H]6O[C@H](C(=O)O)[C@@H](O)[C@H](O[C@@H]7OC[C@H](O)[C@H](O)[C@H]7O)[C@H]6O)C(C)(C)[C@@H]5CC[C@]43C)[C@@H]2CC1(C)C [GORDONOSIDE D]
IC50 [1]: > 10 µM | IC50 [2]: > 10 µM | IC50 [3]: > 10 µM | IC50 [4]: > 10 µM | IC50 [5]: > 10 µM
